# An excerpt weighted towards active compounds, which were near 2.4% of everything screened.
# S100A4 inh HTS = inhibitors of human S100A4 binding to myosin IIA peptide. S100A4/TAMRA-MyoIIA peptide fluorescence polarization. inhibition, % at 10.7 µM. 0.14% of 360,000 active. P26447. AID 652163;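 active = mean inhibition of at least 70% across replicates, with every replicate also reaching that level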
# Target sequence (P26447 whole entry, looked up): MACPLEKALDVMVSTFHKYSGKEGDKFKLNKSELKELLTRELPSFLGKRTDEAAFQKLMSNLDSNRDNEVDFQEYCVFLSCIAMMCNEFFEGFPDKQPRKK
#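 assay system = human S100A4 monomer with TAMRA-labelled myosin IIA peptide | also added = labelled myosin peptide probe, 5 nM | incubation = 5 min between mix addition and reading | control set = DMSO and TFP controls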
# ERAP1 inh = inhibitors of human ERAP1 aminopeptidase; Q9NZ08; recombinant ERAP1, Leu-AMC fluorescence, 60 min; inhibition, % at 10.7 µM; 0.15% of 340,000 active;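 active = mean replicate inhibition of at least 30%, or all replicates individually reaching that 30% level; inactive = mean below 30% and not every replicate reaching it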;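 note: 0% = neutral control wells and 100% = L-leucinethiol positive control wells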
# ARNT-TACC3 inh = disruptors of human ARNT/TACC3 interaction. Q9Y6A5. AlphaScreen His-ARNT PAS-B/GST-TACC3 binding, luminescence; TACC3 fragment carries E629A point mutation. inhibition, % at 9.99 µM. 0.66% of 390,000 active;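 active = mean inhibition of replicates at least 50% and at least half of replicates each reaching 50%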;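 note: 0% = complete ARNT plus TACC3 wells and 100% = ARNT alone without TACC3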
# Casp6 inh = blocks human caspase-6 cleavage activity; P55212; purified caspase-6, Z-VEID-R110 cleavage fluorescence; inhibition, % at 12.5 µM; 0.53% of 350,000 active;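 active = mean inhibition across replicates at least about 35%, with every replicate also reaching that limit, limit read from the data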;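 note: 0% = median of neutral control wells and 100% = no fluorescence left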
# Target sequence (P55212 24-179 limits assumed): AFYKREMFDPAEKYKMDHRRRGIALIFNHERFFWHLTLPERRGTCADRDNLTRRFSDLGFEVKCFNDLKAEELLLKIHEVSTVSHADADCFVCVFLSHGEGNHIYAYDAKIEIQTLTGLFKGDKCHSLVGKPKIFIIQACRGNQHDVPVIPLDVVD
# Target sequence (P55212 194-293 limits assumed): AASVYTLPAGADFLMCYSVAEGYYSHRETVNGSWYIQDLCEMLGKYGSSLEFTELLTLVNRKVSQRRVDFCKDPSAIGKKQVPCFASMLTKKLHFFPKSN
# PGC1a acetyl inh = lowers PGC1a acetylation signal in U2OS cells | AlphaScreen anti-acetyl-lysine; with virally co-expressed GCN5 acetyltransferase | inhibition, % at 15.6 µM | 0.17% of 350,000 active | AID 651687;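 active = every replicate shows inhibition of at least 40%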;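 note: 0% = neutral control wells and 100% = positive control wells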
# Ecoli rRNA inh = inhibits bacterial ribosomal RNA function over humanized ribosomes | 1.6% of 350,000 active | GFP signal change (wild-type ribosome), % (test concentration not listed) | E. coli WT GFP vs humanized-ribosome RFP mutants, fluorescence, 24 h; hits give low values; DMSO median 0, no signal -100;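 active = significant combined selectivity score with lowered wild-type GFP, culture density cut under 30%, mutant RFP and density less affected; inactive = any of these conditions unmet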
# AlphaScreen ctr = interferes with AlphaScreen signal, flagging false ARNT-TACC3 hits; 50% of 1,200 active; AC50, µM (titrated, usually from 68 µM), for the others: at the highest dose activity change, negative = signal decrease; shares compounds with ARNT-TACC3 inh; AID 651705; His-ARNT PASB-GST AlphaScreen artifact counter-screen, luminescence;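 active = every separate test run was called active for a drop in luminescence, with AC50 within twice the top valid dose, actives reach about 71 µM in these data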
# * hit, by the source's call; nt = not tested or not shown; + = active, no number.
SMILES,S100A4 inh HTS,ERAP1 inh,ARNT-TACC3 inh,Casp6 inh,PGC1a acetyl inh,Ecoli rRNA inh,AlphaScreen ctr
CCC(=O)NC(c1ccc(C)cc1)c1cc(Cl)c2cccnc2c1O (stereo not drawn),nt,nt,-16,nt,nt,nt,nt
CN(C)CCC=C1c2ccccc2CCc2ccccc21,-8,0,-9,-2,4,nt,nt
Cc1ccc(Cn2cccc(NS(C)(=O)=O)c2=O)cc1,-4,1,64*,26,nt,10,-5%
CCOc1cc(/C=C/C(=O)O)ccc1OCCOc1ccccc1,-4,1,1,nt,nt,-7,nt
CC(=O)Nc1ccc(S(=O)(=O)Nc2ccccn2)cc1,16,-8,11,nt,nt,11,nt
COc1ccc(NC(=O)N[C@@H]2CC[C@H](CCn3cc(-c4ccccn4)nn3)O[C@H]2CO)cc1,1,0,59*,-1,2,-2,50µM*
Cc1cccc(Nc2nc(-c3ccccn3)cs2)n1,nt,nt,73*,nt,-5,nt,47µM*
C[C@@H]1CN([C@H](C)CO)C(=O)c2cc(NC(=O)CCC(F)(F)F)ccc2O[C@@H]1CN(C)S(=O)(=O)c1ccccc1,-4,-13,-13,2,-8,0,nt
COCC(=O)Nc1ccc2c(c1)[C@@H]1C[C@H](CC(=O)NCc3ccccc3F)O[C@H](CO)[C@@H]1O2,-7,-4,-8,0,3,-1,nt
CN1C(=O)c2cc(NC(=O)C3CC3)ccc2OC[C@H]2O[C@@H](CC(=O)NC3CCC3)CC[C@H]21,-2,0,nt,0,2,5,nt
Oc1c(C(Nc2cccc(C(F)(F)F)c2)c2ccncc2)ccc2cccnc12 (stereo not drawn),-7,2,53*,7,14,-50,4.1µM*
CCc1c(C)sc(NC(=O)C2CC(c3c(F)cccc3Cl)=NO2)c1C#N (stereo not drawn),-7,2,+,0,4,-23,3%
O=S(=O)(N[C@@H]1CCCN(Cc2ccc(OCCO)cc2)C1)c1cccc2cccnc12,2,-4,80*,-1,-11,nt,24µM*
c1ccc(-c2nnc(SCc3nc4ccccc4[nH]3)n2Cc2ccco2)nc1,nt,nt,61*,nt,5,nt,-11%
Cc1cc(=O)[nH]c(-n2[nH]c3c(c2=O)CCCC3)n1,nt,nt,58*,nt,15,nt,-17%
C[C@@H]1CN([C@H](C)CO)C(=O)c2cc(C#CC(C)(C)O)cnc2O[C@H]1CN(C)Cc1cccc(F)c1,nt,nt,nt,nt,3,-2,nt
C#CCOCCOCCOCCNc1nc(N2CCN(C(=O)Cn3cc(CCCCN)nn3)CC2)nc(N2CCN(C(=O)[C@H](CCCCN)n3cc(CCCC)nn3)CC2)n1,-8,-3,32*,-59,nt,5,4%
O=C(CCc1ccccc1)NCC(=O)N/N=C/c1ccc(O)cc1O,6,nt,35,-2,nt,-3,nt
C[C@H]1CN(C)C(=O)Cc2ccccc2O[C@@H]1CN(C)C(=O)OC(C)(C)C,nt,nt,nt,nt,nt,-3,nt
O=C(CNCc1ccccn1)N1CCc2ccccc2C1,-2,3,77*,-9,2,10,17µM*
CC(=O)NC[C@@H]1[C@@H](c2ccccc2)[C@@H](CO)N1C(=O)Cc1ccncc1,nt,nt,-8,nt,4,3,nt

# Source: PubChem (Broad Institute)
